In ChEMBL document CHEMBL1148104, “New sugar-mimic alkaloids from the pods of Angylocalyx pynaertii” (J Nat Prod, 2002):

Legend:
[1] = Inhibition of Aspergillus niger amyloglucosidase assessed as glucose release by Glucose B-test
Outline: (§1)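 Disaccharide substrate suited to each enzyme, at that enzyme's optimum pH. Released D-glucose was measured colorimetrically with the Glucose B-test.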

[2] = biological target: Lysosomal alpha-glucosidase (Rattus norvegicus) (UniProt Q6P7A9); assay: Inhibition of rat intestinal maltase assessed as glucose release at 1000 uM by Glucose B-test
Outline: (§2)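 Enzyme source was brush border membranes prepared from rat small intestine. Maltase, sucrase and isomaltase activities were read with the matching disaccharide substrate at each enzyme's optimum pH, and liberated D-glucose was quantified colorimetrically by Glucose B-test.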

Beta-galactosidase = biological target: T1, Beta-galactosidase (Bos taurus, UniProt Q58D55); assay: Inhibition of bovine liver beta-galactosidase assessed as p-nitrophenol release by spectrophotometrically
T1 sequence (Q58D55 whole entry): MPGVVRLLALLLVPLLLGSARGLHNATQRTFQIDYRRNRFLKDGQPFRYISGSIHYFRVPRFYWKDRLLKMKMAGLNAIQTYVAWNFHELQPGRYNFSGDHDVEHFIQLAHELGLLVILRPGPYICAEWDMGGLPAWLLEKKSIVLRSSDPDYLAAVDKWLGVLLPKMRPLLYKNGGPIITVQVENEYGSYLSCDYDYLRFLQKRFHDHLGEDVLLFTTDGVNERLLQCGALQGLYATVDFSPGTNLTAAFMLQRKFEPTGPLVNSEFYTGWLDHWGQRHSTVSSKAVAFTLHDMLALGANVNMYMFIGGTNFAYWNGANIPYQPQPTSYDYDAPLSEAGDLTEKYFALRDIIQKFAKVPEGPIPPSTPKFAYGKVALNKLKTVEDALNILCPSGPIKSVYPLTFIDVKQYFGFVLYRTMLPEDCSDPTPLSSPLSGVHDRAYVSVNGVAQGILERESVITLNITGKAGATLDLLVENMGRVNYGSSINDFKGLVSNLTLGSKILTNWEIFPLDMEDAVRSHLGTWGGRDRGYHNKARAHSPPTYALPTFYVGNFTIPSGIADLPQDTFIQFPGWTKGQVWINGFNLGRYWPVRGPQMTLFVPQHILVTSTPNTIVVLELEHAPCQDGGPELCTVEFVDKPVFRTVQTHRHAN
Outline: (§3)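 Assayed with the appropriate p-nitrophenyl glycoside substrate at each enzyme's optimum pH.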

Beta-mannosidase = biological target: T2, Beta-mannosidase (Rattus norvegicus, UniProt Q4FZV0); assay: Inhibition of rat epididymis beta-mannosidase assessed as p-nitrophenol release by spectrophotometrically
T2 sequence (Q4FZV0 whole entry): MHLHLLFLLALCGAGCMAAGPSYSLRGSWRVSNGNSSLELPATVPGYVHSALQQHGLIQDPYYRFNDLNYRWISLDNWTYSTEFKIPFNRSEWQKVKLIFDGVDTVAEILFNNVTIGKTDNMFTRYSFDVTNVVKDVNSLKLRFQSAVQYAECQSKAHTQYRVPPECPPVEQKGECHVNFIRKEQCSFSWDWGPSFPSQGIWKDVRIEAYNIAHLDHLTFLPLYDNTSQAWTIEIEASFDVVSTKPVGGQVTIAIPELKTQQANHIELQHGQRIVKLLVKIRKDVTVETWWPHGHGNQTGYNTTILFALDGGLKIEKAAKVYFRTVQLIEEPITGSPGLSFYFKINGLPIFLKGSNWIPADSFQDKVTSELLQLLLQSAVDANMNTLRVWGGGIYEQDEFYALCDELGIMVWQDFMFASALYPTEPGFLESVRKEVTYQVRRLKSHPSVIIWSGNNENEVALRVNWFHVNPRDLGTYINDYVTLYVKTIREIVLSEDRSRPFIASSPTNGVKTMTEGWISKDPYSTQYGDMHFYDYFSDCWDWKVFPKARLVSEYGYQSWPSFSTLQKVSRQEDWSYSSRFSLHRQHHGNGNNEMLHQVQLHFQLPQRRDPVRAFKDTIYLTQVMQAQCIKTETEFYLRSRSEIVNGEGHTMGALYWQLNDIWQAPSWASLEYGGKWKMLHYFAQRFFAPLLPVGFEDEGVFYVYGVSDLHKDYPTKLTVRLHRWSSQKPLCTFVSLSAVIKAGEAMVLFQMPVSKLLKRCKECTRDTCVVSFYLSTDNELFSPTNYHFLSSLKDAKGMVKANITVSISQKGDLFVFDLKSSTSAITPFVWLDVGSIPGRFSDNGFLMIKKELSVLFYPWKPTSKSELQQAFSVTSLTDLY

[3] = biological target: T3, Tissue alpha-L-fucosidase (Bos taurus) (UniProt Q2KIM0); assay: Inhibition of bovine epididymis alpha-L-fucosidase assessed as p-nitrophenol release at 1000 uM by spectrophotometrically; outline: as §3
T3 sequence (whole entry): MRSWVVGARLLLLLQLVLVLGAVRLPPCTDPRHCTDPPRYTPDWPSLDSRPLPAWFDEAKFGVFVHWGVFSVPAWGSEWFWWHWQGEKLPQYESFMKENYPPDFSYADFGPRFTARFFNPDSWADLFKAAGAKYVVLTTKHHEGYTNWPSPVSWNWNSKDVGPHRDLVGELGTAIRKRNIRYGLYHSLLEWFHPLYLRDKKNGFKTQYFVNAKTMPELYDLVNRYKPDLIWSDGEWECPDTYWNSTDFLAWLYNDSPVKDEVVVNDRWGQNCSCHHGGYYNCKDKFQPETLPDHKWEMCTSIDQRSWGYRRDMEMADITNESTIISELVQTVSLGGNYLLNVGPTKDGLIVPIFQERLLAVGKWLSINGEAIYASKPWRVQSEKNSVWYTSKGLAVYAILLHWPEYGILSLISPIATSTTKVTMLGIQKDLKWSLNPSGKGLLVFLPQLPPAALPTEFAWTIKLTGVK

Rattus norvegicus = organism: Rattus norvegicus; assay: Inhibition of rat epididymis alpha-mannosidase assessed as p-nitrophenol release at 1000 uM by spectrophotometrically
[4] = Inhibition of rice alpha-glucosidase assessed as glucose release by Glucose B-test; design: species or system Oryza sativa; outline: as §1
[5] = Inhibition of yeast alpha-glucosidase assessed as p-nitrophenol release by spectrophotometrically; design: species or system Saccharomyces cerevisiae; outline: as §3
[6] = biological target: Alpha-galactosidase (Coffea arabica) (UniProt Q42656); assay: Inhibition of coffee bean alpha-galactosidase assessed as p-nitrophenol release at 1000 uM by spectrophotometrically; outline: as §3
[7] = biological target: T4, Beta-mannosidase (Rattus norvegicus) (UniProt Q4FZV0); assay: Inhibition of rat epididymis beta-mannosidase assessed as p-nitrophenol release at 1000 uM by spectrophotometrically
T4 sequence (whole entry): T2 sequence (Q4FZV0 whole entry)

[8] = biological target: Sucrase-isomaltase, intestinal (Rattus norvegicus) (UniProt P23739); assay: Inhibition of rat intestinal isomaltase assessed as glucose release at 1000 uM by Glucose B-test; outline: as §2
[9] = biological target: T5, Tissue alpha-L-fucosidase (Bos taurus, UniProt Q2KIM0); assay: Inhibition of bovine epididymis alpha-L-fucosidase assessed as p-nitrophenol release by spectrophotometrically; outline: as §3
T5 sequence (Q2KIM0 whole entry): T3 sequence (whole entry)

Oryza sativa = assay: Inhibition of rice alpha-glucosidase assessed as glucose release at 1000 uM by Glucose B-test; outline: as §1
[10] = biological target: Sucrase-isomaltase, intestinal (Rattus norvegicus) (UniProt P23739); assay: Inhibition of rat intestinal sucrase assessed as glucose release at 1000 uM by Glucose B-test; outline: as §2
[11] = biological target: T6, Uncharacterized protein (Sus scrofa) (UniProt I3LIR5); assay: Inhibition of pig kidney trehalase assessed as p-nitrophenol release at 1000 uM by spectrophotometrically
T6 sequence (whole entry): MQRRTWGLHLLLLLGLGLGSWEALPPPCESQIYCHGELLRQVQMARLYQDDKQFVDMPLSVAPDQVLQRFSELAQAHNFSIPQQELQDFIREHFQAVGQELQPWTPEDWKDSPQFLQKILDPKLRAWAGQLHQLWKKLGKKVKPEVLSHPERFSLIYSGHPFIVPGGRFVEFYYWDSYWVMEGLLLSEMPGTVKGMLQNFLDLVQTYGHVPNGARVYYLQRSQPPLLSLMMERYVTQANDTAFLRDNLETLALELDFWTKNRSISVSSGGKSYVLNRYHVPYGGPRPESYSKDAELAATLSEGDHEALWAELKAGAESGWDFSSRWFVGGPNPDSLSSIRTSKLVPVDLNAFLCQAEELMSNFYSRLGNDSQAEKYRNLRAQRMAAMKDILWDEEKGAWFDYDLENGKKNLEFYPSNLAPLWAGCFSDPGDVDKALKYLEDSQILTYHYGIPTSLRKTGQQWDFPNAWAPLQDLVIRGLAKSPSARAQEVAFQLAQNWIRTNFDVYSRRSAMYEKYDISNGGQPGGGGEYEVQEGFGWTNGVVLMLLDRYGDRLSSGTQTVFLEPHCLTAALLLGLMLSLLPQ

Alpha-glucosidase MAL62 = Alpha-glucosidase MAL62 (Saccharomyces cerevisiae, UniProt P07265); assay: Inhibition of yeast maltase alpha-glucosidase assessed as glucose release by Glucose B-test
[12] = Inhibition of yeast isomaltase alpha-glucosidase assessed as glucose release by Glucose B-test
Saccharomyces cerevisiae [13] = assay: Inhibition of yeast alpha-glucosidase assessed as p-nitrophenol release at 1000 uM by spectrophotometrically; outline: as §3
[14] = biological target: T7, Beta-galactosidase (Bos taurus) (UniProt Q58D55); assay: Inhibition of bovine liver beta-galactosidase assessed as p-nitrophenol release at 1000 uM by spectrophotometrically; outline: as §3
T7 sequence (whole entry): T1 sequence (Q58D55 whole entry)

Aspergillus niger = assay: Inhibition of Aspergillus niger amyloglucosidase assessed as glucose release at 1000 uM by Glucose B-test; outline: as §1
Uncharacterized protein = biological target: T8, Uncharacterized protein (Sus scrofa, UniProt I3LIR5); assay: Inhibition of pig kidney trehalase assessed as p-nitrophenol release by spectrophotometrically
T8 sequence (I3LIR5 whole entry): T6 sequence (whole entry)

Saccharomyces cerevisiae [15] = assay: Inhibition of yeast isomaltase alpha-glucosidase assessed as glucose release at 1000 uM by Glucose B-test
[16] = biological target: Alpha-glucosidase MAL62 (Saccharomyces cerevisiae) (UniProt P07265); assay: Inhibition of yeast maltase alpha-glucosidase assessed as glucose release at 1000 uM by Glucose B-test
Alpha-glucosidase MAL62 (Saccharomyces cerevisiae), sequence (P07265 whole entry): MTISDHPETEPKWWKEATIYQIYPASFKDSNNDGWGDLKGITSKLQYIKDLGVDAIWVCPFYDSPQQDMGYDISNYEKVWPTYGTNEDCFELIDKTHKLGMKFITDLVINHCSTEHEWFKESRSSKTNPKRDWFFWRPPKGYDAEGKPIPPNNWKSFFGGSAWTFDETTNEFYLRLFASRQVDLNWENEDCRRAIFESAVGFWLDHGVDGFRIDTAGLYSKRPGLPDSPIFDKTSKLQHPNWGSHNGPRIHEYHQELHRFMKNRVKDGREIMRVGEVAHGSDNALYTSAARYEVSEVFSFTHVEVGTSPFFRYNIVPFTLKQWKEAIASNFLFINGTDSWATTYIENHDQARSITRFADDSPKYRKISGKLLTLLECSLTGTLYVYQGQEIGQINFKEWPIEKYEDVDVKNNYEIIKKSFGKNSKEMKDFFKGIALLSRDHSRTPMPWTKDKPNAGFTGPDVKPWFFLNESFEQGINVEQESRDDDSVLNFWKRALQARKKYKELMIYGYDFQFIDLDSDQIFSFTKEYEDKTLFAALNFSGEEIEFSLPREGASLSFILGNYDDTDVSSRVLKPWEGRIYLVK

Alpha-galactosidase (Coffea arabica), sequence (Q42656 16-378 limits assumed): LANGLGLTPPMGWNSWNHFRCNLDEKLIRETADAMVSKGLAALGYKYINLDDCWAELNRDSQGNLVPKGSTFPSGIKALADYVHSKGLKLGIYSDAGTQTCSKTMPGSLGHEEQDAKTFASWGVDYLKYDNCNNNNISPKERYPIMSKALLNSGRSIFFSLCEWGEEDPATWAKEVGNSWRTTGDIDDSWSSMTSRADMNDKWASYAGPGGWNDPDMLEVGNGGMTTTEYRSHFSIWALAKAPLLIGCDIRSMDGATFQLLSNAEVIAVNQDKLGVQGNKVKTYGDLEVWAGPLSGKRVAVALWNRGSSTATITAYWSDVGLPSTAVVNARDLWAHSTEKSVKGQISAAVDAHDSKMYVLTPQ
Sucrase-isomaltase, intestinal (Rattus norvegicus), sequence (P23739 1-1013 limits assumed): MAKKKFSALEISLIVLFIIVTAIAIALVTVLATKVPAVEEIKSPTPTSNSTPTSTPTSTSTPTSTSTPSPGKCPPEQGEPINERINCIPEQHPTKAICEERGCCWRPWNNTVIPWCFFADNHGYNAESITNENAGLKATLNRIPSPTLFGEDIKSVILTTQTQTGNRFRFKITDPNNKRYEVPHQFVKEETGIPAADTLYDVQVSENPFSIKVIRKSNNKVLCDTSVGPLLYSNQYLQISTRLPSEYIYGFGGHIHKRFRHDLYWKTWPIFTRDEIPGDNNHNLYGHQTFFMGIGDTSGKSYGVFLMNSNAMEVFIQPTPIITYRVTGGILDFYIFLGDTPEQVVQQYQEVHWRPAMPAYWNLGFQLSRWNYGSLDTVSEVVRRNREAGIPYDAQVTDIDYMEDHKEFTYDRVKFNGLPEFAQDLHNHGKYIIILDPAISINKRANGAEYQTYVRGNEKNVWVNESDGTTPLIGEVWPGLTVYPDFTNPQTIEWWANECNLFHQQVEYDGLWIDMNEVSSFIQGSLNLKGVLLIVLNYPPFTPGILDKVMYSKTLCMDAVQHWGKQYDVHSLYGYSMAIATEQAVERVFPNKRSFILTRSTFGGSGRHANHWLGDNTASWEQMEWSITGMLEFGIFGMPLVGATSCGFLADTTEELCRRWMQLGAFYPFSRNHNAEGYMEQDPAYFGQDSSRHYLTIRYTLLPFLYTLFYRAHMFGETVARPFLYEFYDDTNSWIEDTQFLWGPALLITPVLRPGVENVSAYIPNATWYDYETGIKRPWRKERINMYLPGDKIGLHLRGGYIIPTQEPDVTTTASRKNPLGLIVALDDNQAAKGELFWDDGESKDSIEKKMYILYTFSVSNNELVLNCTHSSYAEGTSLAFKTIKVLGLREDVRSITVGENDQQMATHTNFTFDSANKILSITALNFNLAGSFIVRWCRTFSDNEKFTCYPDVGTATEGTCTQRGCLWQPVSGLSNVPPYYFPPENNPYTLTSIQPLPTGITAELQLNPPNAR
Sucrase-isomaltase, intestinal (Rattus norvegicus), sequence (P23739 1014-1841 limits assumed): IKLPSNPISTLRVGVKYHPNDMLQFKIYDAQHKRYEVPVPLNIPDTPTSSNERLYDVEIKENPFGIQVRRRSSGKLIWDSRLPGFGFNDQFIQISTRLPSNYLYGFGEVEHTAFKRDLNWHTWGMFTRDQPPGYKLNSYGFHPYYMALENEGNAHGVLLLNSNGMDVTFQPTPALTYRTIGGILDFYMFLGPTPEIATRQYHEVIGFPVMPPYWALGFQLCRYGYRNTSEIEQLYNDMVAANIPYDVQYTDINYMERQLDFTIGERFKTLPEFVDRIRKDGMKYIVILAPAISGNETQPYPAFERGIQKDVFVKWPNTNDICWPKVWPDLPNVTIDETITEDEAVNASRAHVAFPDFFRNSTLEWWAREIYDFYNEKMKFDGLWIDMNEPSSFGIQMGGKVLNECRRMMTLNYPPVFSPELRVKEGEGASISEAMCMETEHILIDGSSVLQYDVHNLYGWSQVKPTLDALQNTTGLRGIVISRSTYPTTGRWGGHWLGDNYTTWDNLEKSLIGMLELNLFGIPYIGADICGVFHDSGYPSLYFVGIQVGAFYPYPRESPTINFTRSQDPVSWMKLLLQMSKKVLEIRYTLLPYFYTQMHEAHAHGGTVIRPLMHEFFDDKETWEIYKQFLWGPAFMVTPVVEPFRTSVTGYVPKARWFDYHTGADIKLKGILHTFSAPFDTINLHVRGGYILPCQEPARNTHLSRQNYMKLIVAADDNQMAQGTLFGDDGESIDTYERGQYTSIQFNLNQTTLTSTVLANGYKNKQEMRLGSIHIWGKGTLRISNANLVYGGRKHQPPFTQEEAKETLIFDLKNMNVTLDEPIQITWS
Lysosomal alpha-glucosidase (Rattus norvegicus), sequence (Q6P7A9 whole entry): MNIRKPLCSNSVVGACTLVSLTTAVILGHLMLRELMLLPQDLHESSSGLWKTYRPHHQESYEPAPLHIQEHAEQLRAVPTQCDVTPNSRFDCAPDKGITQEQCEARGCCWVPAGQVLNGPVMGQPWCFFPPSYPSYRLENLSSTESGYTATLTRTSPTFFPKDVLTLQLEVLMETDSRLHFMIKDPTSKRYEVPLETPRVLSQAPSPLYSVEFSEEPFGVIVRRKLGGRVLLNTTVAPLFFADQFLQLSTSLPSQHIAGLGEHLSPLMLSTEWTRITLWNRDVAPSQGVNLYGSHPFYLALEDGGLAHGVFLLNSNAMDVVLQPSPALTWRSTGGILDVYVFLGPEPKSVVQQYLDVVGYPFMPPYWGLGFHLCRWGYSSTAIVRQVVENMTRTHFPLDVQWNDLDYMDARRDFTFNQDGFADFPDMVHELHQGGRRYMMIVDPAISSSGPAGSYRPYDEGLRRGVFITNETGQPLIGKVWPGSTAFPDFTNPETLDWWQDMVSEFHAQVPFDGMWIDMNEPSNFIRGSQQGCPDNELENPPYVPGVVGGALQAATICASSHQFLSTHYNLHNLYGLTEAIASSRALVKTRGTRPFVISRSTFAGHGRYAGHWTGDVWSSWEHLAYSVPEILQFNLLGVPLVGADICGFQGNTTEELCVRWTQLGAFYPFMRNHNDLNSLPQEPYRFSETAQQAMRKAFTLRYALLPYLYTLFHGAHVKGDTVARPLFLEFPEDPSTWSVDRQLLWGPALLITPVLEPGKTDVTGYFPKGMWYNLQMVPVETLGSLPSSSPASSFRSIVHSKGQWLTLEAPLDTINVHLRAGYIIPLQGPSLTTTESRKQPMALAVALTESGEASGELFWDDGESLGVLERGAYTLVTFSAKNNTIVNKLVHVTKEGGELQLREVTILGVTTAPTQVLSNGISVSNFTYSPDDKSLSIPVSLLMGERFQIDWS
Alpha-glucosidase MAL62, sequence (P07265 whole entry): as the sequence (P07265 whole entry) above

SMILES	inhibition [2]	inhibition [3]	inhibition (Rattus norvegicus)	inhibition [6]	inhibition [7]	inhibition [8]	inhibition (Oryza sativa)	inhibition [10]	further results
OC[C@H]1NC[C@H](O)[C@@H]1O [IMINORIBITOL]	< 50%	< 50%	< 50%	< 50%	–	–	–	–	IC50 [1]: 1000 µM; IC50 (Beta-galactosidase): 380 µM; IC50 (Beta-mannosidase): 18 µM; IC50 [4]: 1000 µM; IC50 [5]: 230 µM
C[C@H]1N[C@@H](CO)[C@H](O)[C@H]1O	< 50%	–	< 50%	< 50%	< 50%	< 50%	< 50%	< 50%	IC50 [1]: 510 µM; IC50 (Beta-galactosidase): 420 µM; IC50 [5]: 570 µM; IC50 [9]: 1 µM; Ki [9]: 0.49 µM
OCCN1[C@H](CO)[C@@H](O)[C@H](O)[C@H]1CO	–	–	–	–	–	–	–	–	inhibition [11]: < 50%; IC50 (Alpha-glucosidase MAL62): 260 µM; IC50 [12]: 240 µM
OC[C@H]1O[C@@H](OC[C@H]2NC[C@@H](O)[C@@H]2O)[C@H](O)[C@@H](O)[C@@H]1O	< 50%	< 50%	< 50%	< 50%	< 50%	< 50%	< 50%	< 50%	inhibition (Saccharomyces cerevisiae [13]): < 50%; inhibition [14]: < 50%; inhibition (Aspergillus niger): < 50%
OC[C@H]1NC[C@H](O)[C@@H](O)[C@@H]1O [DUVOGLUSTAT]	–	–	–	–	–	–	–	–	IC50 (Alpha-glucosidase MAL62): 110 µM; IC50 [12]: 42 µM; IC50 (Uncharacterized protein): 41 µM
OC[C@H]1NC[C@@H](O[C@@H]2O[C@H](CO)[C@@H](O)[C@H](O)[C@H]2O)[C@@H]1O	< 50%	< 50%	< 50%	< 50%	< 50%	< 50%	< 50%	< 50%	inhibition (Saccharomyces cerevisiae [13]): < 50%; inhibition [14]: < 50%; inhibition (Aspergillus niger): < 50%
OCCN1C[C@H](O)[C@@H](O)[C@H](O)[C@H]1CO [MIGLITOL]	–	–	–	–	–	–	–	–	inhibition (Saccharomyces cerevisiae [15]): < 50%; IC50 (Uncharacterized protein): 700 µM; inhibition [16]: < 50%
